Assay results: ChEMBL document CHEMBL4184285, “Antibacterial activities of mono-, di- and tri-substituted triphenylamine-based phosphonium ionic liquids” (Bioorg Med Chem Lett, 2018)

Key:
Enterococcus faecium = assay: Antibacterial activity against Enterococcus faecium DSMZ 20477 after 18 to 24 hrs by broth dilution method; assay type: functional
HepG2 = assay: Cytotoxicity against human HepG2 cells assessed as reduction in cell viability after 24 hrs by WST1 assay; assay type: cell-based; conditions: hepg2, 24 h
Summary of the method: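 Human hepatocyte HepG2 cultures were exposed to test material. IC50 was taken as the concentration giving a 50% decrease in cell respiration relative to the untreated control culture.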

Escherichia coli = assay: Antibacterial activity against Escherichia coli CIP54.8 after 18 to 24 hrs by broth dilution method; assay type: functional
Pseudomonas aeruginosa = assay: Antibacterial activity against Pseudomonas aeruginosa CIP100720 after 18 to 24 hrs by broth dilution method; assay type: functional
Klebsiella aerogenes = assay: Antibacterial activity against Enterobacter aerogenes ATCC 13048 after 18 to 24 hrs by broth dilution method; assay type: functional
Klebsiella pneumoniae = assay: Antibacterial activity against Klebsiella pneumoniae CIP82.91 after 18 to 24 hrs by broth dilution method; assay type: functional
Acinetobacter baumannii = assay: Antibacterial activity against Acinetobacter baumannii ATCC 19606 after 18 to 24 hrs by broth dilution method; assay type: functional; conditions: ATCC 19606 = CIP 70.34 = JCM 6841
Staphylococcus aureus [1] = assay: Antibacterial activity against Staphylococcus aureus CIP 7625 after 18 to 24 hrs by broth dilution method; assay type: functional
Staphylococcus aureus [2] = assay: Antibacterial activity against Staphylococcus aureus SA1199B over-expressing NorA after 18 to 24 hrs by broth dilution method; assay type: functional
Staphylococcus aureus [3] = assay: Antibacterial activity against Staphylococcus aureus SA1199 after 18 to 24 hrs by broth dilution method; assay type: functional

| Structure (SMILES) | MIC (Enterococcus faecium) [µg/mL] | Activity (HepG2) [%] | MIC (Escherichia coli) [µg/mL] | MIC (Pseudomonas aeruginosa) [µg/mL] | MIC (Klebsiella aerogenes) [µg/mL] | MIC (Klebsiella pneumoniae) [µg/mL] | MIC (Acinetobacter baumannii) [µg/mL] | MIC (Staphylococcus aureus [1]) [µg/mL] | MIC (Staphylococcus aureus [2]) [µg/mL] | MIC (Staphylococcus aureus [3]) [µg/mL] |
| --- | --- | --- | --- | --- | --- | --- | --- | --- | --- | --- |
| CCCCCC[P+](CCCCCC)(CCCCCC)CCCCCCOCc1ccc(N(c2ccccc2)c2ccc(COCCCCCC[P+](CCCCCC)(CCCCCC)CCCCCC)cc2)cc1.[Cl-].[Cl-] | 2 | 4.16 | 32 | 64 | > 64 | 16 | 16 | 2 | 2 | 2 |
| CCCCCC[P+](CCCCCC)(CCCCCC)CCCCCCOCc1ccc(N(c2ccccc2)c2ccccc2)cc1.[Br-] | 4 |  | > 64 | 64 | > 64 | 64 | 64 | 2 | 2 | 2 |
| CCCC[P+](CCCC)(CCCC)CCCCCCOCc1ccc(N(c2ccccc2)c2ccccc2)cc1.[Cl-] | 1 |  | 16 | 32 | 16 | 16 | 16 | 1 | 0.5 | 0.5 |
| CCCCCCCC[P+](CCCCCCCC)(CCCCCCCC)CCCCCCOCc1ccc(N(c2ccccc2)c2ccccc2)cc1.[Cl-] | 16 |  | > 64 | > 64 | > 64 | > 64 | > 64 | 8 | 8 | 8 |
| CCCCCC[P+](CCCCCC)(CCCCCC)CCCCCCCCCCOCc1ccc(N(c2ccccc2)c2ccccc2)cc1.[Br-] | 8 |  | 32 | 64 | > 64 | 32 | 16 | 2 | 2 | 1 |
| CCCCCC[P+](CCCCCC)(CCCCCC)CCCCCCOCc1ccc(N(c2ccccc2)c2ccccc2)cc1.[Cl-] | 4 | 0.09 | > 64 | 16 | > 64 | > 64 | > 64 | 2 | 2 | 2 |
| CCCCCC[P+](CCCCCC)(CCCCCC)CCCCCCOCc1ccc(N(c2ccc(COCCCCCC[P+](CCCCCC)(CCCCCC)CCCCCC)cc2)c2ccc(COCCCCCC[P+](CCCCCC)(CCCCCC)CCCCCC)cc2)cc1.[Cl-].[Cl-].[Cl-] | 4 | 4.28 | 32 | > 64 | 64 | 16 | 16 | 2 | 2 | 2 |
